Measurements published in ChEMBL document CHEMBL2380254, “Optimization of tocotrienols as antiproliferative and antimigratory leads” (Eur J Med Chem, 2013).

What was measured:
Assay type in all cases: functional
786-0 [1] = test: Growth inhibition of human 786-0 cells after 48 hrs by sulforhodamine B assay; settings: 786-0, 48 h
Summary of the method: (§1)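 NCI-60 screen: cells in RPMI 1640 with 5% FBS and 2 mM glutamine, 5000–40,000 cells/well, preincubated 24 h. Five concentrations (10-fold dilutions; 100 to 0.001 µM) applied for 48 h at 37 °C. TCA fixation, SRB stain, absorbance at 515 nm. Time-zero plates included; GI50 where 100×(T−T0)/(C−T0)=50.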

SR = test: Growth inhibition of human SR cells assessed as cell growth at 10 uM after 48 hrs by sulforhodamine B assay; settings: read-out: Activity
Summary of the method: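 Suspension line in RPMI 1640 with 5% FBS, single 10 µM dose for 48 h. Settled cells were fixed with TCA (final 16%), then SRB-stained and read at 515 nm. Percent growth was taken versus T0 and control; negative values denote cytotoxicity.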

HT-29 = test: Growth inhibition of human HT-29 cells after 48 hrs by sulforhodamine B assay; settings: HT-29, 48 h; summary of the method: as §1
NCI-H460 = test: Growth inhibition of human NCI-H460 cells assessed as cell growth at 10 uM after 48 hrs by sulforhodamine B assay; settings: NCI-H460, 48 h, read-out: Activity
Summary of the method: (§2)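 Single-dose NCI-60 screen: adherent cells in RPMI 1640 with 5% FBS were exposed to 10 µM for 48 h at 37 °C after a 24 h preincubation. They were fixed in situ with cold TCA (10% final), stained with 0.4% SRB in 1% acetic acid, solubilized in 10 mM Tris base, and read at 515 nm. Percent growth was taken relative to time-zero and control plates.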

TK-10 = test: Growth inhibition of human TK10 cells after 48 hrs by sulforhodamine B assay; settings: TK-10, 48 h
Summary of the method: (§3)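 NCI-60 five-dose screen. Cells were grown in RPMI 1640 with 5% FBS and 2 mM L-glutamine, plated at 5000–40,000 cells/well and incubated 24 h before dosing, with T0 plates TCA-fixed. DMSO stocks were diluted to doses of […] and exposed 48 h at 37 °C, 5% CO2. Cells were fixed with cold TCA (final 10%, 60 min, 4 °C), stained with 0.4% SRB in 1% acetic acid for 10 min, solubilized in 10 mM trizma base and read at 515 nm. GI50 is where 100×(T−T0)/(C−T0)=50.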

UO-31 = test: Growth inhibition of human UO31 cells assessed as cell growth at 10 uM after 48 hrs by sulforhodamine B assay; settings: UO-31, 48 h, read-out: Activity
Summary of the method: (§4)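 Single-dose NCI-60 test at 10 µM. Cells were grown in RPMI 1640 with 5% FBS and 2 mM L-glutamine, preincubated 24 h, with T0 plates TCA-fixed. Exposure was 48 h at 37 °C, 5% CO2. Cells were fixed with cold TCA (final 10%, 4 °C, 60 min), stained with SRB and read at 515 nm. Percent growth was taken relative to T0 and untreated control; negative values denote cell kill.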

A549 = test: Growth inhibition of human A549/ATCC cells assessed as cell growth at 10 uM after 48 hrs by sulforhodamine B assay; settings: A549, 48 h, read-out: Activity
Summary of the method: (§5)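 NCI-60 single-dose screen at 10 µM: cells in RPMI 1640 with 5% FBS, preincubated 24 h, then exposed 48 h at 37 °C. TCA fixation (16% final for suspension cells), SRB staining, absorbance 515 nm. Percent growth relative to time-zero and untreated control plates; negative values indicate cell kill.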

HL-60(TB) = test: Growth inhibition of human HL-60(TB) cells after 48 hrs by sulforhodamine B assay; settings: HL-60, 48 h
Summary of the method: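 HL-60(TB) cells (suspension) grown in RPMI 1640 with 5% FBS and 2 mM L-glutamine. They were plated and preincubated for 24 h, with T0 plates fixed at that point. Drug was given at five 10-fold dilutions for 48 h at 37 °C. Settled cells were fixed with TCA (16% final), stained with 0.4% SRB in 1% acetic acid and read at 515 nm. GI50 was taken where 100×(T−T0)/(C−T0)=50.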

OVCAR-3 = test: Growth inhibition of human OVCAR3 cells assessed as cell growth at 10 uM after 48 hrs by sulforhodamine B assay; settings: OVCAR-3, 48 h, read-out: Activity; summary of the method: as §2
SNB-19 = test: Growth inhibition of human SNB19 cells assessed as cell growth at 10 uM after 48 hrs by sulforhodamine B assay; settings: SNB-19, 48 h, read-out: Activity; summary of the method: as §4
SK-OV-3 [2] = test: Growth inhibition of human SKOV3 cells assessed as cell growth at 10 uM after 48 hrs by sulforhodamine B assay; settings: SK-OV-3, 48 h, read-out: Activity; summary of the method: as §4
786-0 [3] = test: Growth inhibition of human 786-0 cells assessed as cell growth at 10 uM after 48 hrs by sulforhodamine B assay; settings: 786-0, 48 h, read-out: Activity; summary of the method: as §5
HCT-116 [4] = test: Growth inhibition of human HCT116 cells assessed as cell growth at 10 uM after 48 hrs by sulforhodamine B assay; settings: HCT-116, 48 h, read-out: Activity; summary of the method: as §5
ACHN = test: Growth inhibition of human ACHN cells assessed as cell growth at 10 uM after 48 hrs by sulforhodamine B assay; settings: read-out: Activity; summary of the method: as §5
SK-OV-3 [5] = test: Growth inhibition of human SKOV3 cells after 48 hrs by sulforhodamine B assay; settings: SK-OV-3, 48 h; summary of the method: as §3
SF-539 [6] = test: Growth inhibition of human SF539 cells after 48 hrs by sulforhodamine B assay; settings: SF-539, 48 h
Summary of the method: (§6)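 NCI-60 panel cells grown in RPMI 1640 with 5% FBS and 2 mM L-glutamine, seeded at 5000–40,000 cells/well and preincubated 24 h. Five 10-fold dilutions (0.001–100 µM) from DMSO stocks were added for 48 h at 37 °C. Adherent cells were fixed with cold TCA (10% final) for 60 min at 4 °C, stained with 0.4% SRB, and read at 515 nm. GI50 was set where 100×(T−T0)/(C−T0)=50.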

NCI-H522 = test: Growth inhibition of human NCI-H522 cells after 48 hrs by sulforhodamine B assay; settings: NCI-H522, 48 h; summary of the method: as §6
SF-539 [7] = test: Growth inhibition of human SF539 cells assessed as cell growth at 10 uM after 48 hrs by sulforhodamine B assay; settings: SF-539, 48 h, read-out: Activity; summary of the method: as §2
MDA-MB-435 [8] = test: Growth inhibition of human MDA-MB-435 cells after 48 hrs by sulforhodamine B assay; settings: MDA-MB-435, 48 h; summary of the method: as §6
COLO 205 = test: Growth inhibition of human COLO205 cells assessed as cell growth at 10 uM after 48 hrs by sulforhodamine B assay; settings: COLO 205, 48 h, read-out: Activity; summary of the method: as §5
MDA-MB-435 [9] = test: Growth inhibition of human MDA-MB-435 cells assessed as cell growth at 10 uM after 48 hrs by sulforhodamine B assay; settings: MDA-MB-435, 48 h, read-out: Activity; summary of the method: as §2
HCT-116 [10] = test: Growth inhibition of human HCT116 cells after 48 hrs by sulforhodamine B assay; settings: HCT-116, 48 h; summary of the method: as §1

SMILES	GI50 (786-0 [1]) [µM]	growth at 10 µM (SR) [%]	GI50 (HT-29) [µM]	growth at 10 µM (NCI-H460) [%]	GI50 (TK-10) [µM]	growth at 10 µM (UO-31) [%]	growth at 10 µM (A549) [%]	GI50 (HL-60(TB)) [µM]	growth at 10 µM (SNB-19) [%]	growth at 10 µM (SK-OV-3 [2]) [%]	growth at 10 µM (786-0 [3]) [%]	growth at 10 µM (HCT-116 [4]) [%]	growth at 10 µM (ACHN) [%]	GI50 (SK-OV-3 [5]) [µM]	GI50 (SF-539 [6]) [µM]	GI50 (NCI-H522) [µM]	growth at 10 µM (SF-539 [7]) [%]	GI50 (MDA-MB-435 [8]) [µM]	growth at 10 µM (COLO 205) [%]	growth at 10 µM (MDA-MB-435 [9]) [%]	further results
CC(C)=CCC/C(C)=C/CC/C(C)=C/CC[C@]1(C)CCc2c3c(cc(C)c2O1)OCN(CCCCCO)C3	6.47	-16.9	3.74	-70.2	5.98	50.4	36.1	6.26	82	96.9	81.2	-89.6	81.6	6.85	6.26	7.08	95	5.8	3.96	44.7	growth at 10 µM (OVCAR-3): 54.6%; GI50 (HCT-116 [10]): 5.25 µM
CC(C)=CCC/C(C)=C/CC/C(C)=C/CC[C@]1(C)CCc2c3c(cc(C)c2O1)OCN(CCCCCCO)C3	1.74	-38	0.72	-15.7	2.54	-37.8	-34.7	1.37	-6.48	-37.2	-98	-97.3	-39.7	2.62	2.37	4.37	28.3	0.967	-79.6	-48.1	growth at 10 µM (OVCAR-3): -61.6%; GI50 (HCT-116 [10]): 0.659 µM
COc1ccc(CCN2COc3cc(C)c4c(c3C2)CC[C@@](C)(CC/C=C(\C)CC/C=C(\C)CCC=C(C)C)O4)cc1OC	1.78	4.1	1.85	-68.2	3.08	51.2	58.4	1.9	80.5	92.8	49.3	-84	75.7	1.9	1.96	2.08	88.8	1.66	-72.5	-51.1	growth at 10 µM (OVCAR-3): -22.9%; GI50 (HCT-116 [10]): 1.76 µM
CC(C)=CCC/C(C)=C/CC/C(C)=C/CC[C@]1(C)CCc2c3c(c(C)c(C)c2O1)OCN(CCCCCCO)C3	2.79	-34.8	3.04	2.49	3.01	42.7	38.9	3.58	18.1	13.4	33.7	-92.7	68.6	2.57	3.15	3.45	66.1	2.95	31.8	22.1	GI50 (HCT-116 [10]): 2.87 µM
CC(C)=CCC/C(C)=C/CC/C(C)=C/CC[C@]1(C)CCc2c3c(cc(C)c2O1)OCN(CCc1ccc(O)cc1)C3	6.61	1.96	3.53	-44.4	5.56	52.1	76.6	3.34	92.1	69.1	69	-58.2	91	6.2	6.41	5.32	94.1	4.54	-69.9	-53.1	growth at 10 µM (OVCAR-3): 36.4%; GI50 (HCT-116 [10]): 3.88 µM
CC(C)=CCC/C(C)=C/CC/C(C)=C/CC[C@]1(C)CCc2c3c(cc(C)c2O1)OCN(CCCCO)C3	15.5	-40.9	8.33	-20.4	15.4	54.9	-37.7	18.8	-28.3	26.4	-49.2	-96.7	-57.1	16.4	19.1	21.9	27.4	17	-76.8	-31.8	growth at 10 µM (OVCAR-3): -20.8%; GI50 (HCT-116 [10]): 16 µM
